Source: article PMC5973995 (Clinical Pharmacokinetics, 2017)
Where two headings read alike, the source gives them in different places.

Assays:
CYP3A4/5 = experiment: In-vitro CYP inhibition in pooled human liver microsomes; assay type: in vitro ADME; conditions: data on file
[1] = assay type: in vivo, human; conditions: for AUC(0-inf) / AUC(0-t) / Cmax / Tmax / Vd/F / half-life: both, human, plasma, po; for CL/F: healthy subjects, mean (% CV)
Outline: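 Healthy subjects given a single oral dose; plasma parameters derived by non-compartmental analysis of pooled phase I data. Reported as mean and % coefficient of variation, except Tmax as median (minimum–maximum). AUC taken both to infinity and to the last quantifiable concentration. CL/F is total clearance, and Vz/F is the terminal-phase apparent volume after extravascular dosing.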

5-HT1B receptor = conditions: in vitro; cited from earlier work
[2] = system: P-glycoprotein (Pgp) transporter; conditions: cited from earlier work
[3] = cited from earlier work
[4] = cited from earlier work; remark: listed apart in the source
[5] = Effect of sex, age and race/ethnicity on pharmacokinetics; assay type: in vivo, human
CYP2D6 = CYP2D6 (Homo sapiens, UniProt P10635); experiment: In-vitro CYP inhibition in pooled human liver microsomes; assay type: in vitro ADME; conditions: data on file
Sequence of CYP2D6 (P10635 whole entry): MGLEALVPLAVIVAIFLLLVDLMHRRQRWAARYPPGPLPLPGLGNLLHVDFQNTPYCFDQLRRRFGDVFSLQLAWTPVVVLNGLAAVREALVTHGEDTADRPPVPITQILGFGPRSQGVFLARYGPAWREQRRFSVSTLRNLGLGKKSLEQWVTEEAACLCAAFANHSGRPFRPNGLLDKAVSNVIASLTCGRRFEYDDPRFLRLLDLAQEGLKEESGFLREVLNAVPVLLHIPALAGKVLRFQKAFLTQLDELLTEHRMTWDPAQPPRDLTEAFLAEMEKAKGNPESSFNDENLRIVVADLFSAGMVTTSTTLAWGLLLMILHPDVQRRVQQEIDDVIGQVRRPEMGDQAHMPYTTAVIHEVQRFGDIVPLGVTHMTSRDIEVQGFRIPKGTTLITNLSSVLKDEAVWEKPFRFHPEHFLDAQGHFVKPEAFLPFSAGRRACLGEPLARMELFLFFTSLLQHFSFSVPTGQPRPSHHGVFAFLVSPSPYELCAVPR

CYP1A2 = biological target: T1, CYP1A2 (Homo sapiens, UniProt P05177); experiment: as above; assay type: in vitro ADME; conditions: data on file
T1 sequence (P05177 1-516): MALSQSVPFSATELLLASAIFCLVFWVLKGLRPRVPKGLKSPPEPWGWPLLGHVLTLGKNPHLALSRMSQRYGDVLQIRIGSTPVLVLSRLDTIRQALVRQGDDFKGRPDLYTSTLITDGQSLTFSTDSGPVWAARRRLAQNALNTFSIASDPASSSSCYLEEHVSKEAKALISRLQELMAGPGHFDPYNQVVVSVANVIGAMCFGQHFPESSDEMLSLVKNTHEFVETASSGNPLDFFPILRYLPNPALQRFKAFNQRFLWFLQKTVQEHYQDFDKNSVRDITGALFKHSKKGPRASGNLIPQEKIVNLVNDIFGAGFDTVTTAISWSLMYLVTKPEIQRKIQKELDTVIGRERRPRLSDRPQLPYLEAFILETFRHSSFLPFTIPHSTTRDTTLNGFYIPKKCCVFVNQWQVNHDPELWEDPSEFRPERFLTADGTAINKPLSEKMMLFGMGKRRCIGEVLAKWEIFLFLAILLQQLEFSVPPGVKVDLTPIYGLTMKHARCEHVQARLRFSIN

[6] = 10 or 40 mg once daily; ICH E14 definitions; cited from earlier work
[7] = cited from earlier work; remark: listed apart in the source
[8] = assay type: in vivo, human; conditions: for AUC(0-t) / Tmax / Vd/F / half-life: both, human, plasma, oral; for AI (accumulation index = AUC(0–tau) at steady state/AUC(0–24) day 1) / CL/F / C max: healthy subjects, mean (% CV); for C max: steady state
[9] = cited from earlier work; remark: listed apart in the source
CYP2C9 = CYP2C9 (Homo sapiens, UniProt P11712); experiment: In-vitro CYP inhibition in pooled human liver microsomes; assay type: in vitro ADME
Sequence of CYP2C9 (P11712 whole entry): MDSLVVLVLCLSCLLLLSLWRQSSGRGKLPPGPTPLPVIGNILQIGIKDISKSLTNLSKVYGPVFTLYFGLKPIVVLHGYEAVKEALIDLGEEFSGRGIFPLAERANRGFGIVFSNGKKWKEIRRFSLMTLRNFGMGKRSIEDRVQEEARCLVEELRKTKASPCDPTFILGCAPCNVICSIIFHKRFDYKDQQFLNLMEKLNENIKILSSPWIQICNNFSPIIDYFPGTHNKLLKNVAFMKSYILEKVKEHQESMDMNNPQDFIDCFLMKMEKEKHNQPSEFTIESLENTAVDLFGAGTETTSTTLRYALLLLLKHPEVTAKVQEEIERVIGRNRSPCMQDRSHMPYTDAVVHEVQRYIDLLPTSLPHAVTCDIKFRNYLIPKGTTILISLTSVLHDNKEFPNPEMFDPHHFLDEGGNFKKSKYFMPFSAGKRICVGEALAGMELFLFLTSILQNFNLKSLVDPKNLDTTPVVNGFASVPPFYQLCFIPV

CYP2C19 = CYP2C19 (Homo sapiens, UniProt P33261); experiment: as above; assay type: in vitro ADME
Sequence of CYP2C19 (P33261 whole entry): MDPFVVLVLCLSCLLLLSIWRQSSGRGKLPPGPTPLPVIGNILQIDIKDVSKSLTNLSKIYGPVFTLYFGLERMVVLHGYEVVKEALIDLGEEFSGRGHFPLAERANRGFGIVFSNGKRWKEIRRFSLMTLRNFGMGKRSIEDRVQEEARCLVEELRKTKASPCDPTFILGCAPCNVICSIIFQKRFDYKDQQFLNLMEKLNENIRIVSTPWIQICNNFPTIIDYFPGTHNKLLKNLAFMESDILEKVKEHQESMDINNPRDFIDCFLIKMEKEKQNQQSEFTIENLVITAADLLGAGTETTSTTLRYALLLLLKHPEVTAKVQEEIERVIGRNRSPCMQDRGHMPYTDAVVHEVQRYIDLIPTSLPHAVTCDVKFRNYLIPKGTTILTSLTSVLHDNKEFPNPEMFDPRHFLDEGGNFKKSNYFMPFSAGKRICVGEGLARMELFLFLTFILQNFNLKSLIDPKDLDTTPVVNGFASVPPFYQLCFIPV

5-HT7 receptor = conditions: in vitro; cited from earlier work
[10] = rifampin 600 mg daily with vortioxetine 20 mg
[11] = mild-to-moderate hepatic impairment, single dose 10 mg (Fig. 2)
[12] = severe hepatic impairment, single dose 5 mg
[13] = multiple doses of 2.5, 5, and 20 mg, male, data on file
[14] = bupropion 150 mg twice daily with vortioxetine 10 mg once daily
[15] = fluconazole 200 mg once daily with vortioxetine 10 mg
[16] = ketoconazole 400 mg once daily with vortioxetine 10 mg
[17] = pooled human liver microsomes, CYP isozyme-specific probe substrates, data on file

In the case of Br.Cc1ccc(Sc2ccccc2N2CCNCC2)c(C)c1 [vortioxetine, 1-[2-(2,4-dimethyl-phenylsulfanyl)-phenyl]-piperazine, hydrobromide], the “inhibitory in-vitro effect on CYP3A4/5” value (CYP3A4/5) is reported as “no inhibitory in-vitro effect”, the “time to reach maximum observed plasma concentration” value ([1]; after single or multiple dosing (Tables 1, 2)) is reported as 7 to 11 h and the AUC(0-inf) ([1]; 5 mg) is reported as 188 ng·h/mL. It also gave an AUC(0-t) ([1]; 5 mg) of 157 ng·h/mL, a Cmax ([1]; 5 mg) of 1.87 ng/mL and a Tmax ([1]; 5 mg) of 11 h. The Vd/F ([1]; 5 mg) was 2740 L, the half-life ([1]; 5 mg) was 2.89 days and the AUC(0-inf) ([1]; 10 mg) was 273 ng·h/mL. For the same compound, the AUC(0-t) ([1]; 10 mg) was 255 ng·h/mL, the Cmax ([1]; 10 mg) was 4.6 ng/mL and the Tmax ([1]; 10 mg) was 8 h. It also gave a Vd/F ([1]; 10 mg) of 2770 L, a half-life ([1]; 10 mg) of 2.53 days and an AUC(0-inf) ([1]; 20 mg) of 646 ng·h/mL. The AUC(0-t) ([1]; 20 mg) was 561 ng·h/mL, the Cmax ([1]; 20 mg) was 8.11 ng/mL and the Tmax ([1]; 20 mg) was 10 h. The Vd/F ([1]; 20 mg) was 3290 L, the half-life ([1]; 20 mg) was 2.68 days and the “estimated total clearance (CL/F)” value ([1]; oral, single or multiple doses (Tables 1, 2)) was 30 to 41 L/h. For the same compound, the CL/F ([1]; single oral dose 5 mg) was 29.62 (35) L/h, the CL/F ([1]; single oral dose 10 mg) was 40.52 (40) L/h and the CL/F ([1]; single oral dose 20 mg) was 41.47 (60) L/h. For the same compound, the “action at 5-HT1B receptor” value (5-HT1B receptor) was “partial agonist”, the “I/half maximal inhibitory concentration (Pgp efflux)” value [2] was “smaller than 0.1” and the “Pgp substrate in vitro” value ([2]; in vitro) was “poor substrate”. For the same compound, the “inhibition of Pgp transport in vitro” value ([2]; in vitro) was “weak inhibitor”, the “tolerability regardless of degree of renal or hepatic impairment” value [3] was “well tolerated” and the tolerability of combination [3, 10] was “well tolerated”. For the same compound, the “fraction of unbound parent drug, hepatically impaired vs healthy” value [4] was “no differences”, the “AUC(0–t) lower than healthy cohorts” value [4, 11] was “up to 9%” and the “C max lower than healthy cohorts” value [4, 11] was “up to 16%”. The “AUC(0–t) higher than healthy controls” value [4, 12] was 10%, the “C max lower than healthy controls” value [4, 12] was 24% and the “AUC(0–24) higher in elderly than young subjects” value ([5]; multiple 10-mg doses (Fig. 2)) was 27%. For the same compound, the “C max higher in elderly than young subjects” value ([5]; multiple 10-mg doses (Fig. 2)) was 23%, the “AUC(0–24) higher in female than male subjects” value ([5]; multiple doses (Fig. 2)) was 27% and the “C max higher in female than male subjects” value ([5]; multiple doses (Fig. 2)) was 24%. The “AUC(0–24) higher in Japanese than white participants” value [5, 13] was 8%, the “C max higher in Japanese than white participants” value [5, 13] was 9% and the “inhibitory in-vitro effect on CYP2D6” value (CYP2D6) was “no inhibitory in-vitro effect”. For the same compound, the “inhibitory in-vitro effect on CYP1A2” value (CYP1A2) was “no inhibitory in-vitro effect”, the “effect on cardiac repolarization” value [6] was “unlikely to affect cardiac repolarization” and the “AUC(0–24) increase of vortioxetine” value [7, 14] was 2.3 fold. For the same compound, the “C max increase of vortioxetine” value [7, 14] was 2.1 fold, the “AUC(0–t) and C max of vortioxetine with a Pgp inhibitor” value ([7]; co-administered with ketoconazole) was “marginally increased” and the “effect on exposure to vortioxetine” value ([7]; co-administration of aspirin) was “no effect”. For the same compound, the “effect on exposure to vortioxetine” value ([7]; co-administration of ethanol) was “no effect”, the “effect on exposure to vortioxetine” value ([7]; co-administration of omeprazole) was “no effect” and the “AUC(0–t) increase of vortioxetine” value [7, 15] was 46%. For the same compound, the “C max increase of vortioxetine” value [7, 15] was 15%, the “AUC(0–t) increase of vortioxetine” value [7, 16] was 30% and the “C max increase of vortioxetine” value [7, 16] was 26%. For the same compound, the “AUC(0–t) decrease of vortioxetine” value [7, 10] was 72%, the “C max decrease of vortioxetine” value [7, 10] was 51% and the AUC(0-t) ([8]; 5 mg) was 175 ng·h/mL. It also gave a Tmax ([8]; 5 mg) of 7 h, a Vd/F ([8]; 5 mg) of 2500 L and a half-life ([8]; 5 mg) of 2.5 days. For the same compound, the AUC(0-t) ([8]; 10 mg) was 344 ng·h/mL, the Tmax ([8]; 10 mg) was 8 h and the Vd/F ([8]; 10 mg) was 3290 L. It also gave a half-life ([8]; 10 mg) of 2.45 days, an AUC(0-t) ([8]; 20 mg) of 646 ng·h/mL and a Tmax ([8]; 20 mg) of 8 h. The Vd/F ([8]; 20 mg) was 3370 L, the half-life ([8]; 20 mg) was 2.68 days and the “AI (accumulation index = AUC(0–tau) at steady state/AUC(0–24) day 1)” value ([8]; multiple doses 5 mg) was 5.17 (27). For the same compound, the CL/F ([8]; multiple doses 5 mg) was 32.96 (33) L/h, the C max ([8]; multiple doses 5 mg) was 8.69 (42) ng/mL and the “AI (accumulation index = AUC(0–tau) at steady state/AUC(0–24) day 1)” value ([8]; multiple doses 10 mg) was 4.87 (34). For the same compound, the CL/F ([8]; multiple doses 10 mg) was 38.27 (60) L/h, the C max ([8]; multiple doses 10 mg) was 17.92 (44) ng/mL and the “AI (accumulation index = AUC(0–tau) at steady state/AUC(0–24) day 1)” value ([8]; multiple doses 20 mg) was 5.68 (38). The CL/F ([8]; multiple doses 20 mg) was 40.11 (47) L/h, the C max ([8]; multiple doses 20 mg) was 33.03 (38) ng/mL and the “accumulation index (AUC(0–24) ratio steady state / single dose)” value ([8]; multiple doses of 5–20 mg (Table 2)) was 5–6. For the same compound, the “arachidonic acid-, adenosine diphosphate-, or collagen-induced platelet aggregation” value ([9]; vortioxetine 10 mg added to aspirin 150 mg) was “did not change”, the “International Normalized Ratio or prothrombin times between groups” value ([9]; vortioxetine 10 mg with stable warfarin doses (1–10 mg), day 14) was “no difference” and the “ratio of maximum plasma concentration of inhibitor (I) and Ki” value (CYP2C9; CYP2C9, much smaller than) was “smaller than 0.1”. The “inhibitory effect on CYP2C9” value (CYP2C9; [17]) was “inhibitory effect”, the “ratio of maximum plasma concentration of inhibitor (I) and Ki” value (CYP2C19; CYP2C19, much smaller than) was “smaller than 0.1” and the “inhibitory effect on CYP2C19” value (CYP2C19; [17]) was “inhibitory effect”. The “action at 5-HT7 receptor” value (5-HT7 receptor) was “antagonist”.
